Assay results taken from ChEMBL document CHEMBL1128328, “Identification of efficient pentapeptide substrates for the tyrosine kinase pp60c-src” (J Med Chem, 1995).

Experiments:
[1] = target: Proto-oncogene tyrosine-protein kinase Src (Homo sapiens) (UniProt P12931); test: Incorporation of 32P into phosphopeptide product (1 mM) in pp60c-src phosphorylation assay
Method in brief: (§1)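 Human pp60c-src (baculovirus/SF9 recombinant, partially purified), 10 units in 40 µL; 138 mM MOPS pH 7.1, 0.64 mM MgCl2 (calculated free Mg2+ 0.44 mM), BSA 0.37 mg/mL, 200 µM [γ-32P]ATP, 20 µM ADP; peptide at 1 or 3 mM final; 30 min, 30 °C; acid molybdate quench; PEI-cellulose column, 1 M LiCl elution, Cerenkov counting; triplicate, no-peptide blank subtracted.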

[2] = target: Proto-oncogene tyrosine-protein kinase Src (Homo sapiens) (UniProt P12931); test: Incorporation of 32P into phosphopeptide product (3 mM) in pp60c-src phosphorylation assay; method in brief: as §1
[3] = test system: CC[C@H](C)[C@H](NC(C)=O)C(=O)N[C@@H](Cc1ccc(O)cc1)C(=O)NCC(=O)N[C@@H](CCC(=O)O)C(=O)N[C@@H](Cc1ccccc1)C(N)=O; test: (§2) Maximum enzyme velocity(Vmax) of peptide phosphorylation by pp60src
Method in brief: (§3)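 Same pp60c-src reaction (pH 7.1 MOPS, 200 µM [γ-32P]ATP, 20 µM ADP, 30 min, 30 °C, PEI-cellulose/Cerenkov readout). Two peptide levels, near and ~10× estimated Km (200 µM/2 mM, 25/300 µM, or 50 µM/1 mM depending on peptide). Initial velocities in 4–6 repeats per level, minus zero-time blank. Apparent values from Cornish-Bowden direct linear plot.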

[4] = test system: CC[C@H](C)[C@H](NC(=O)[C@H](CCC(=O)O)NC(=O)[C@H](CCC(=O)O)NC(=O)[C@H](CCC(=O)O)NC(=O)[C@H](C)N)C(=O)N[C@@H](Cc1ccc(O)cc1)C(=O)NCC(=O)N[C@@H](CCC(=O)O)C(=O)N[C@@H](Cc1ccccc1)C(=O)N[C@@H](CCC(=O)O)C(=O)N[C@@H](C)C(=O)N[C@@H](CCCCN)C(=O)N[C@@H](CCCCN)C(=O)N[C@@H](CCCCN)C(=O)N[C@@H](CCCCN)C(=O)O; test: as §2; method in brief: as §3
[5] = test system: CC[C@H](C)[C@H](NC(=O)[C@H](C)NC(=O)[C@H](CC(=O)O)NC(=O)[C@H](CCC(=O)O)NC(C)=O)C(=O)N[C@@H](Cc1ccc(O)cc1)C(N)=O; test: as §2; method in brief: as §3
[6] = test system: CC[C@H](C)[C@H](NC(C)=O)C(=O)N[C@@H](Cc1ccc(O)cc1)C(=O)NCC(=O)N[C@@H](CCC(=O)O)C(=O)N[C@@H](Cc1ccccc1)C(N)=O; test: (§4) Michaelis-Menten (Km) constant for peptide phosphorylation by pp60src; method in brief: as §3
[7] = test system: CC[C@H](C)[C@H](NC(=O)[C@H](CCC(=O)O)NC(=O)[C@H](CCC(=O)O)NC(=O)[C@H](CCC(=O)O)NC(=O)[C@H](C)N)C(=O)N[C@@H](Cc1ccc(O)cc1)C(=O)NCC(=O)N[C@@H](CCC(=O)O)C(=O)N[C@@H](Cc1ccccc1)C(=O)N[C@@H](CCC(=O)O)C(=O)N[C@@H](C)C(=O)N[C@@H](CCCCN)C(=O)N[C@@H](CCCCN)C(=O)N[C@@H](CCCCN)C(=O)N[C@@H](CCCCN)C(=O)O; test: as §4; method in brief: as §3
[8] = test system: CC[C@H](C)[C@H](NC(=O)[C@H](C)NC(=O)[C@H](CC(=O)O)NC(=O)[C@H](CCC(=O)O)NC(C)=O)C(=O)N[C@@H](Cc1ccc(O)cc1)C(N)=O; test: as §4; method in brief: as §3

Row | CPM x1000 [1] | CPM x1000 [2] | Molecule | further results
1 | 702 | – | CC[C@H](C)[C@H](NC(=O)[C@H](CCC(=O)O)NC(=O)[C@H](CCC(=O)O)NC(=O)[C@H](CCC(=O)O)NC(=O)[C@H](C)N)C(=O)N[C@@H](Cc1ccc(O)cc1)C(=O)NCC(=O)N[C@@H](CCC(=O)O)C(=O)N[C@@H](Cc1ccccc1)C(=O)N[C@@H](CCC(=O)O)C(=O)N[C@@H](C)C(=O)N[C@@H](CCCCN)C(=O)N[C@@H](CCCCN)C(=O)N[C@@H](CCCCN)C(=O)N[C@@H](CCCCN)C(=O)O | –
2 | – | 23.4 | Ac-DAEYA-NH2 | –
3 | – | 28.5 | Ac-EDAEYA-NH2 | –
4 | 403 | – | Ac-EDAIY-NH2 | –
5 | 63.5 | 89.5 | Ac-EGTYG-NH2 | –
6 | – | 120 | Ac-GEGTYGV-NH2 | –
7 | 497 | – | Ac-IYGEF-NH2 | –
8 | – | 80.3 | H-RRLIEDAEYAARG-OH | –
9 | – | – | Proto-oncogene tyrosine-protein kinase Src (Homo sapiens) (from UniProt P12931) | Vmax [3]: 1.02 µM/min/mg; Vmax [4]: 3.06 µM/min/mg; Vmax [5]: 1.86 µM/min/mg; Km [6]: 368 µM; Km [7]: 100 µM; Km [8]: 880 µM
